Activity calls are given as the source filed them. No cut-off for these calls is given here.
Legend:
HeLa [1] = assay: Induction of autophagic cell death in human HeLa cells after 24 hrs by MTT assay; format: functional, cell-based
Outline: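 MTT viability assay in HeLa cells after 24 h treatment over a log concentration range, with DMSO vehicle control. Viable cells normalized to DMSO-treated cells as percent viability. EC50 estimated from a sigmoidal dose–response curve.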

MEF [2] = assay: Induction of autophagy in wild-type MEF assessed as autophagosome formation at 2 to 4 uM after 15 hrs by Cyto-ID reagent/ Hoechst 33342 staining based fluorescence assay; format: functional, cell-based; details: Mus musculus
Outline: (§1)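 Wild-type and Bax/Bak double-knockout MEFs treated 15 h at the indicated concentrations alongside DMSO vehicle. Stained with Cyto-ID reagent (green) for autophagosomes and MDC (blue) for acidic vacuoles, then imaged.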

MEF [3] = assay: Induction of autophagy in Bax/Bak double knockout MEF assessed as autophagosome formation at 2 to 4 uM after 15 hrs by Cyto-ID reagent/ Hoechst 33342 staining based fluorescence assay; format: functional, cell-based; details: Mus musculus; outline: as §1
MEF [4] = assay: Induction of autophagy in wild-type MEF assessed as accumulation of acidic vacuoles at 2 to 4 uM after 15 hrs by MDC/Hoechst 33342 staining based fluorescence assay; format: functional, cell-based; details: Mus musculus; outline: as §1
MEF [5] = assay: Induction of autophagy in Bax/Bak double knockout MEF assessed as accumulation of acidic vacuoles at 2 to 4 uM after 15 hrs by MDC/Hoechst 33342 staining based fluorescence assay; format: functional, cell-based; details: Mus musculus; outline: as §1
MEF [6] = assay: Induction of autophagy in wild-type MEF assessed as conversion of LC3-1 to LC3-2 at 2.5 to 5 uM after 15 hrs by Western blot analysis; format: functional, cell-based; details: Mus musculus
Outline: (§2)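 Wild-type and Bax/Bak double-knockout MEFs treated 15 h at the indicated concentrations with DMSO vehicle control. LC3-I to LC3-II conversion assessed by immunoblot.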

MEF [7] = assay: Induction of autophagy in Bax/Bak double knockout MEF assessed as conversion of LC3-1 to LC3-2 at 2.5 to 5 uM after 15 hrs by Western blot analysis; format: functional, cell-based; details: Mus musculus; outline: as §2
HeLa [8] = assay: Induction of autophagy in human HeLa cells assessed as acidic vacuoles at 3 to 25 uM after 24 hrs by MDC/Hoechst 33342 staining based fluorescence assay; format: functional, cell-based
Outline: (§3)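 Acidic vacuoles in HeLa cells after 24 h exposure, with DMSO vehicle control. Cells stained with MDC and imaged under the DAPI filter.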

HeLa [9] = assay: Induction of autophagy in human HeLa cells assessed as accumulation of acidic vacuoles at 3 and 25 uM after 24 hrs by MDC/Hoechst 33342 staining based fluorescence assay; format: functional, cell-based; outline: as §3
MEF [10] = assay: Induction of autophagic cell death in wild-type MEF after 15 hrs by MTT assay; details: Mus musculus
MEF [11] = assay: Induction of autophagic cell death in Bax/Bak double knockout MEF after 15 hrs by MTT assay; details: Mus musculus
HeLa [12] = assay: Induction of autophagy in human HeLa cells assessed as autophagosome formation after 24 hrs by Cyto-ID reagent/ Hoechst 33342 staining based fluorescence assay; format: functional, cell-based
Outline: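 HeLa cells treated 24 h at various doses, DMSO as vehicle control. Stained with Hoechst 33342 and green Cyto-ID reagent and imaged under DAPI and GFP filters. Plate read at 340/480 nm (Hoechst) and 480/539 nm (Cyto-ID) Ex/Em. Cyto-ID fluorescence per cell taken relative to DMSO-treated cells, and a sigmoidal dose–response curve constructed.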

HeLa [13] = assay: Induction of autophagy in human HeLa cells assessed as accumulation of acidic vacuoles after 24 hrs by MDC/Hoechst 33342 staining based fluorescence assay; format: functional, cell-based
Outline: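 HeLa cells exposed 24 h over a dose range with DMSO vehicle control, then stained with MDC for acidic vacuoles. Fluorescence read at 335/512 nm (Ex/Em) and normalized to viable cell number from a parallel MTT assay. Per-cell signal expressed relative to DMSO-treated cells as fold intensity. Sigmoidal dose–response curve fitted.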

HeLa [14] = assay: Induction of autophagic cell death in human HeLa cells at 8 uM after 24 hrs by MTT assay relative to control; format: functional
Outline: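 HeLa cells exposed 24 h to compound at graded concentrations with DMSO vehicle control; viability read by MTT assay and viable cell number normalized against DMSO-treated cells to give percent viable cells.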

HeLa [15] = assay: Induction of autophagy in human HeLa cells assessed as accumulation of LC3-2 at 2.5 to 5 uM after 24 hrs by Western blot analysis; format: functional, cell-based
Outline: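 Immunoblot of HeLa lysates for LC3-I to LC3-II conversion after 24 h treatment, with DMSO vehicle control and actin probed as reference.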

SMILES | EC50 (HeLa [1]) [µM] | Activity (MEF [2]) | Activity (MEF [3]) | Activity (MEF [4]) | Activity (MEF [5]) | Activity (MEF [6]) | Activity (MEF [7]) | Activity (HeLa [8]) | Activity (HeLa [9]) | EC50 (MEF [10]) [µM] | EC50 (MEF [11]) [µM] | Activity (HeLa [12]) | EC50 (HeLa [12]) [µM] | EC50 (HeLa [13]) [µM] | fold change (FC) (HeLa [14]) | Activity (HeLa [15])
O=C(NCCC1CCCC1)c1coc(CSc2nc3sc4c(c3c(=O)n2Cc2ccccc2)CCCC4)n1 | 25 | inactive | inactive | inactive | inactive | inactive | inactive | inactive | inactive | 28.6 | 24.2 |  |  |  |  | 
O=C(NCCN1CCCC1)c1coc(CSc2nc3sc4c(c3c(=O)n2Cc2ccccc2)CCCC4)n1 | 3.5 | Active | Active | Active | Active | Active | Active |  |  | 2.1 | 2.2 | Dose-dependent effect | 3.5 | 1.3 | 5 | Active

From ChEMBL document CHEMBL4428098, “Facile synthesis of autophagonizer and evaluation of its activity to induce autophagic cell death in apoptosis-defective cell line” (Bioorg Med Chem Lett, 2016)
